Test results: ChEMBL document CHEMBL1151697, “Synthesis and structure-activity relationships for biphenyl H3 receptor antagonists with moderate anti-cholinesterase activity” (Bioorg Med Chem, 2008)
Active and inactive are the calls of the source. The rule behind the calls is not given here.

How the values were obtained:
[1] = biological target: T1, Histamine H3 receptor (Homo sapiens, UniProt Q9Y5N1); test: Antagonist activity at human histamine H3 receptor expressed in SK-N-MC cells by CRE-mediated beta-galactosidase reporter gene assay administered 10 mins before (R)-alpha-methylhistamine challenge after 6 hrs; format: functional, cell-based
T1 sequence (Q9Y5N1 whole entry): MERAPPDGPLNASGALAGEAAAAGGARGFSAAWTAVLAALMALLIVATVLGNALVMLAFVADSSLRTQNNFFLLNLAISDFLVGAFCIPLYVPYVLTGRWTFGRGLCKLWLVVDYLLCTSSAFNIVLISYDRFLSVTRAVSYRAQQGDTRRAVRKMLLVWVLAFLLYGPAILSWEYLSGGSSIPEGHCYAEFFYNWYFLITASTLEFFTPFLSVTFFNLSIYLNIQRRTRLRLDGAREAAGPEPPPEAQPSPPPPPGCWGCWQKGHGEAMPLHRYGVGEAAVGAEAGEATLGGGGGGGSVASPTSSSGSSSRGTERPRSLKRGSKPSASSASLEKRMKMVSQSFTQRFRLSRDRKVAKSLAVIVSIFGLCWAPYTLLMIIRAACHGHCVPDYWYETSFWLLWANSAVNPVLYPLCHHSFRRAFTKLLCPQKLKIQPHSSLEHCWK
Summary of the method: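 SK-N-MC cells stably carrying human H3 and a β-galactosidase reporter. Compound added to medium, forskolin 5 min later, then (R)-α-methylhistamine 10 min after compound; 6 h at 37 °C. Cells lysed in phosphate assay buffer (pH 8) with 0.5% Triton and 40 mM β-mercaptoethanol; β-galactosidase read at 570 nm. Means of 4–6 experiments.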

[2] = test system: SK-N-MC; test: Cytotoxicity against human SK-N-MC cells at 1 uM after 6 hrs by MTT test; format: functional, cell-based
Summary of the method: (§1)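 MTT viability test: SK-N-MC cells held 6 h with compound (1–10 µM) or vehicle. MTT (5 mg/ml stock) added for 3 h, cells washed in PBS, formazan dissolved in 0.1 N HCl in isopropanol, absorbance read at 570 nm. Viability given relative to control.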

[3] = test system: SK-N-MC; test: Cytotoxicity against human SK-N-MC cells at 10 uM after 6 hrs by MTT test; format: functional, cell-based; summary of the method: as §1
[4] = biological target: T2, Acetylcholinesterase (Rattus norvegicus) (UniProt P37136); test: Inhibition of acetylcholinesterase in Wistar rat brain homogenate at upto 1 to 100 uM by Ellman's method; format: tissue-based
T2 sequence (whole entry): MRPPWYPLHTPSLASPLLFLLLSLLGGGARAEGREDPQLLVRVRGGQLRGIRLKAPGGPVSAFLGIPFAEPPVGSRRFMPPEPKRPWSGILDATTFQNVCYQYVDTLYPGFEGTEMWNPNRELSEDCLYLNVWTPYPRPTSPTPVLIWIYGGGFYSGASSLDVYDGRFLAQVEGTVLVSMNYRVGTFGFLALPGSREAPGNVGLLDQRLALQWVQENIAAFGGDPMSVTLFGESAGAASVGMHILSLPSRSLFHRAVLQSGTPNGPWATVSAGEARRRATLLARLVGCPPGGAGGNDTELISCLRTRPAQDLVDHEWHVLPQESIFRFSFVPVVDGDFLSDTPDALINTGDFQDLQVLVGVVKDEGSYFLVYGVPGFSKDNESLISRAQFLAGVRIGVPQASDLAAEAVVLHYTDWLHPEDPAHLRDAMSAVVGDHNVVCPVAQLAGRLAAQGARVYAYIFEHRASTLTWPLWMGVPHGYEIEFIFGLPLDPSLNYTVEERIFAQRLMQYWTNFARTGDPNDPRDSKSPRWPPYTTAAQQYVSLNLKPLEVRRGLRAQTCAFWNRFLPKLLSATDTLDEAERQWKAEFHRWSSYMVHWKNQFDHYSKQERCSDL
Summary of the method: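 Male Wistar rat (150–200 g) brain homogenate in 0.1 M phosphate buffer (pH 8.0) with DTNB (5 mM) and compound at 1–100 µM. Reaction started at 37 °C by adding acetylthiocholine (75 mM solution) and stopped after 15 min with 4% formalin. 5-Thio-2-nitrobenzoate absorbance at 412 nm. Percent inhibition versus control; reported as pIC50.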

[5] = biological target: T3, Acetylcholinesterase (Rattus norvegicus, UniProt P37136); test: Inhibition of acetylcholinesterase in Wistar rat brain homogenate by Ellman's method; format: tissue-based
T3 sequence (P37136 whole entry): T2 sequence (whole entry)

[6] = biological target: Histamine H2 receptor (Cavia porcellus) (UniProt P47747); test: Antagonist activity at histamine H2 receptor in guinea pig atrium assessed as changes in rate of spontaneous beat at upto 10 uM; format: functional, tissue-based; conditions: Cardiac atrium
Chain of Histamine H2 receptor (Cavia porcellus) (P47747 whole entry): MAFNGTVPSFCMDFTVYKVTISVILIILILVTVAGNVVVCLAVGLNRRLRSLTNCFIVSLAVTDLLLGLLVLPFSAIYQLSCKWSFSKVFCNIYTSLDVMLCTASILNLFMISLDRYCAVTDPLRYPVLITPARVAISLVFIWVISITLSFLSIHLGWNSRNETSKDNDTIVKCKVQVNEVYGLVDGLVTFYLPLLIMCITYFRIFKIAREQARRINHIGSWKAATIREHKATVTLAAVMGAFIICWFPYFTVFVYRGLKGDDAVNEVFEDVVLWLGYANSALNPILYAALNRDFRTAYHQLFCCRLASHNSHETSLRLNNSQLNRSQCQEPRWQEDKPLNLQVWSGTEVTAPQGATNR
Summary of the method: (§2)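 Guinea-pig atria (H2) in Ringer–Locke at 31 °C (mM: NaCl 154.0, KCl 5.6, CaCl2 1.08, NaHCO3 5.95, glucose 11.1), gassed 95% O2–5% CO2. Spontaneous beating rate recorded by cardiotachograph. Cumulative dimaprit curves (0.1–100 µM) run without and with compound up to 10 µM. Affinity given as pKB by Furchgott, or as pD2′ by Van Rossum if non-surmountable.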

[7] = biological target: Histamine H1 receptor (Cavia porcellus) (UniProt P31389); test: Antagonist activity at histamine H1 receptor in guinea pig terminal ileum; format: functional, tissue-based
Chain of Histamine H1 receptor (Cavia porcellus) (P31389 whole entry): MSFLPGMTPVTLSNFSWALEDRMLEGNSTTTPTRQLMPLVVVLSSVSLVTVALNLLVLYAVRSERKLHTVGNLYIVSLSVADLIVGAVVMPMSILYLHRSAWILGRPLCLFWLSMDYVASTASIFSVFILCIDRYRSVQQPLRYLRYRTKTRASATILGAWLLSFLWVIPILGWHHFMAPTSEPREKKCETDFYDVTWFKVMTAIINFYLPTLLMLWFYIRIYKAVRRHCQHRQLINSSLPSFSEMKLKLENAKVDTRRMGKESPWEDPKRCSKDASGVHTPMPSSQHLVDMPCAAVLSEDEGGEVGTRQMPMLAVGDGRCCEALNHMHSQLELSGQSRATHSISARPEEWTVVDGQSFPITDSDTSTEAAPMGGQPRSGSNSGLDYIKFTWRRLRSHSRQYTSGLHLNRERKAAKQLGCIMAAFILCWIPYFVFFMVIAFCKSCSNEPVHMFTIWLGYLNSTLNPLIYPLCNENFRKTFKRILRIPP
Summary of the method: (§3)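 Guinea-pig (250–350 g) terminal ileum (H1) suspended isometrically in Krebs–Henseleit at 37 °C, aerated 95% O2–5% CO2. Cumulative histamine curves (1 nM to 1 µM) run without and with compound up to 10 µM. pKB (apparent pA2) from Furchgott's equation; pD2′ from Van Rossum's equation when antagonism was non-surmountable.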

[8] = biological target: Histamine H3 receptor (Cavia porcellus) (UniProt Q9JI35); test: Antagonist activity at histamine H3 receptor in electrically-stimulated guinea pig ileum assessed as inhibition of (R)-alpha-methylhistamine-induced twitch contraction in presence of 1 uM mepyramine; format: functional, tissue-based
Chain of Histamine H3 receptor (Cavia porcellus) (Q9JI35 whole entry): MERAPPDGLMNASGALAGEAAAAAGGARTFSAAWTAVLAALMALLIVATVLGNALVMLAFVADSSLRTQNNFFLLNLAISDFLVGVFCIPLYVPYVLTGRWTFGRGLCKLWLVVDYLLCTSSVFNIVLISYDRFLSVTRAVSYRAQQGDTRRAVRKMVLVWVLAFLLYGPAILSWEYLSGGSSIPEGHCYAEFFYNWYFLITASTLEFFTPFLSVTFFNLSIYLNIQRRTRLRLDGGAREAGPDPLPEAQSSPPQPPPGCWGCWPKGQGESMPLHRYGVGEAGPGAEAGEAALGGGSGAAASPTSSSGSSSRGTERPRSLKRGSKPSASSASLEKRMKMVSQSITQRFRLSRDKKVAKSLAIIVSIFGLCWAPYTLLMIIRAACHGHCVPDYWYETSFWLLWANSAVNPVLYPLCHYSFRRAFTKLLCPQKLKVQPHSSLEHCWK
Summary of the method: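 Guinea-pig ileum, electrically stimulated (0.1 Hz, 1 ms, submaximal voltage). Twitch inhibition by cumulative (R)-α-methylhistamine (1 nM to 1 µM) with 1 µM mepyramine present. Compounds tested at 1 nM to 30 µM. Potency as pKB from Furchgott's equation, or as pD2′ (Van Rossum) for non-surmountable antagonism.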

[9] = biological target: Histamine H4 receptor (Homo sapiens, UniProt Q9H3N8); test: Displacement of [3H]histamine from human histamine H4 receptor expressed in SK-N-MC cells at upto 10 uM
Chain of Histamine H4 receptor (Q9H3N8 whole entry): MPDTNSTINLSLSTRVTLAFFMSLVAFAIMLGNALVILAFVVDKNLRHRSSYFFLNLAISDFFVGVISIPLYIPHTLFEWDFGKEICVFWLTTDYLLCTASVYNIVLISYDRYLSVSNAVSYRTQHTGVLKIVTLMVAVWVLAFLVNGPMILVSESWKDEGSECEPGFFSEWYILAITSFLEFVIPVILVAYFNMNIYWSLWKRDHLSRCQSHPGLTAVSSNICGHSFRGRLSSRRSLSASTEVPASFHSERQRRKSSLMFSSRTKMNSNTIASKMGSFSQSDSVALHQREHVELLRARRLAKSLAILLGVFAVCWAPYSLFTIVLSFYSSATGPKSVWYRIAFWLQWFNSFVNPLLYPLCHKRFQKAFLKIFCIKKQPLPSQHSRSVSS

[10] = biological target: T1, Histamine H3 receptor; test: Displacement of [3H]RAMHA from human histamine H3 receptor expressed in SK-N-MC cells; format: cell-based
Summary of the method: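 SK-N-MC membranes bearing human H3 incubated 60 min at room temperature with 0.5 nM [3H]-(R)-α-methylhistamine and competitor (0.01 nM to 10 µM). Rapid filtration, two washes in ice-cold 50 mM Tris–HCl/5 mM EDTA. Nonspecific binding with 10 µM histamine. pKi via Cheng–Prusoff; means of 4–6 experiments.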

[11] = biological target: Histamine H3 receptor (Rattus norvegicus, UniProt Q9QYN8); test: Displacement of [3H]RAMHA from histamine H3 receptor in Wistar rat brain membrane; format: cell membranes
Chain of Histamine H3 receptor (Rattus norvegicus, UniProt Q9QYN8) (Q9QYN8 whole entry): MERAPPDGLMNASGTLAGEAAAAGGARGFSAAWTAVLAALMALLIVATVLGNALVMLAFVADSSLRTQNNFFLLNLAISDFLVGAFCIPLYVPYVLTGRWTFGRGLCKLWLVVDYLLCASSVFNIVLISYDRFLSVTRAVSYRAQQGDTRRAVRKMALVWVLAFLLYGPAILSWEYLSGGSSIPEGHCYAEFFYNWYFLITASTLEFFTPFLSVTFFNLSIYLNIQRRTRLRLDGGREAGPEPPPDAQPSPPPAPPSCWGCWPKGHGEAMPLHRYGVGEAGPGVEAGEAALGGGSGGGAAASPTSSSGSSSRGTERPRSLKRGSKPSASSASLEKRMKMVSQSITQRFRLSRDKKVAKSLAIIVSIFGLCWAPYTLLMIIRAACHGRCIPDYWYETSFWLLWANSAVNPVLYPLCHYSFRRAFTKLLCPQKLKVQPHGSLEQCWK
Summary of the method: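 Membranes from male Wistar rat brain (150–200 g) incubated 45 min with 0.5 nM [3H]RAMHA and compound (0.03 nM to 10 µM) in 50 mM Tris–HCl pH 7.4, 50 mM NaCl, 0.5 mM EDTA. Vacuum filtration, two ice-cold buffer rinses. Nonspecific binding set with 10 µM thioperamide. pKi by Cheng–Prusoff.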

[12] = biological target: Histamine H1 receptor (Cavia porcellus) (UniProt P31389); test: Antagonist activity at histamine H1 receptor in guinea pig terminal ileum at upto 10 uM; format: functional, tissue-based; summary of the method: as §3
[13] = biological target: T2, Acetylcholinesterase (Rattus norvegicus); test: Inhibition of acetylcholinesterase in Wistar rat brain homogenate at upto 10 uM by Ellman's method; format: tissue-based
[14] = biological target: Histamine H2 receptor (Cavia porcellus) (UniProt P47747); test: Antagonist activity at histamine H2 receptor in guinea pig atrium assessed as changes in rate of spontaneous beat at upto 1 uM; format: functional, tissue-based; conditions: Cardiac atrium; summary of the method: as §2

Compound | pKb [1] | Activity [2] | Activity [3] | inhibition [4] [%] | IC50 [5] [µM] | Activity [6] | pD2 [7] | pKb [8] | Activity [9] | Ki [10] [µM] | Ki [11] [µM] | Activity [12] | Activity [13] | pKb [7] | Activity [14]
CC(=O)N1CCN(Cc2ccc(-c3ccc(CN4CCCCC4)cc3)cc2)CC1 | 7.86 | Not toxic | Not toxic | 79 | 11.5 | inactive | 4.46 | 7.79 | inactive | – | – | – | – | – | –
C(CCCCN1CCCCC1)CCCCN1CCCCC1 | – | – | – | – | – | – | – | – | – | 0.00447 | 0.0158 | – | – | – | –
CC1CCN(Cc2ccc(-c3ccc(CN4CCCCC4)cc3)cc2)CC1 | 8.64 | Not toxic | Not toxic | 93 | 1.41 | inactive | – | 8.75 | inactive | 0.0024 | 0.00575 | inactive | – | – | –
O=C1CCCCN1Cc1ccc(-c2ccc(CN3CCCCC3)cc2)cc1 | 7.46 | Not toxic | Not toxic | – | – | inactive | – | 7.57 | inactive | – | – | inactive | inactive | – | –
CC1CCN(Cc2ccc(-c3ccc(CN4CCC(C)CC4)cc3)cc2)CC1 | 7.68 | Not toxic | Not toxic | 83 | 3.55 | inactive | – | 7.3 | inactive | – | – | – | – | 5.89 | –
c1cc(-c2ccc(CN3CCCCC3)cc2)ccc1CCN1CCCCC1 | 9.28 | Not toxic | Not toxic | 91 | 1.1 | – | – | 8.73 | inactive | 0.002 | 0.00832 | inactive | – | – | inactive
CCCN(CCC)Cc1ccc(-c2ccc(CC(=O)N3CCCCC3)cc2)cc1 | 6.96 | Not toxic | Not toxic | 65 | 10.5 | – | – | 7.24 | inactive | 0.251 | 0.178 | – | – | 5.44 | inactive
CN(C)CCc1ccc(-c2ccc(CCN(C)C)cc2)cc1 | 8.06 | – | – | – | – | inactive | – | 8.04 | inactive | 0.00513 | 0.0195 | inactive | inactive | – | –
CCCN(CCC)Cc1ccc(-c2ccc(CCN3CCCCC3)cc2)cc1 | 8.82 | Not toxic | Not toxic | 80 | 6.76 | – | – | 7.98 | inactive | 0.00389 | 0.0107 | inactive | – | – | inactive
CCN(CC)Cc1ccc(-c2ccc(CN3CCCCC3)cc2)cc1 | 8.9 | Not toxic | Not toxic | – | – | inactive | – | 9.41 | inactive | 0.00195 | 0.00257 | inactive | inactive | – | –
CCCN(CCC)Cc1ccc(-c2ccc(CN3CCCCC3)cc2)cc1 | 8.18 | Not toxic | Not toxic | 93 | 1.48 | inactive | – | 9.12 | inactive | 0.00174 | 0.00316 | – | – | 5.48 | –
c1cc(-c2ccc(CN3CCCCC3)cc2)ccc1CNC1CCCCC1 | 8.03 | Not toxic | Not toxic | 73 | 5.75 | – | – | 7.59 | inactive | – | – | inactive | – | – | inactive
c1cc(-c2ccc(CN3CCOCC3)cc2)ccc1CN1CCCCC1 | 7.77 | Not toxic | Not toxic | – | – | inactive | – | 9.07 | inactive | 0.0195 | 0.0155 | inactive | inactive | – | –
CN(C)Cc1ccc(-c2ccc(CN(C)C)cc2)cc1 | 8.17 | Not toxic | Not toxic | – | – | inactive | – | 8.46 | inactive | – | – | inactive | inactive | – | –
CCCN(CCC)C(=O)Cc1ccc(-c2ccc(CN3CCCCC3)cc2)cc1 | 8.16 | Not toxic | Not toxic | 80 | 11.2 | – | – | 8 | inactive | 0.00851 | 0.0537 | – | – | 5.44 | inactive
c1cc(-c2ccc(CN3CCOCC3)cc2)ccc1CN1CCOCC1 | 7.67 | Not toxic | Not toxic | – | – | inactive | – | – | inactive | – | – | inactive | inactive | – | –
CCN(CC)Cc1ccc(-c2ccc(CN(CC)CC)cc2)cc1 | 8.96 | Not toxic | Not toxic | – | – | inactive | – | 9.34 | inactive | 0.00282 | 0.0024 | inactive | inactive | – | –
CN(Cc1ccc(-c2ccc(CN3CCCCC3)cc2)cc1)C1CCCCC1 | 9.19 | Not toxic | Not toxic | 93 | 1.38 | inactive | – | 8.46 | inactive | 0.00275 | 0.00741 | – | – | 5.56 | –
